Reference: ChEMBL document CHEMBL4431329, “Peripherally Selective Cannabinoid 1 Receptor (CB1R) Agonists for the Treatment of Neuropathic Pain” (J Med Chem, 2016)
Active and inactive are the calls of the source.

Experiments:
[1] = Toxicity in naive Sprague-Dawley rat assessed as motor incoordination at 0.01 mg/kg, ip after 2 to 48 hrs by rotarod test; assay type: organism-based; settings: in vivo
Method in brief: (§1)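 Rats were trained 72 h earlier (3 sessions, 24 h apart) to stay ≥180 s on an accelerating rotarod (4–40 rev over 5 min). Time on rod was recorded to a 3 min cutoff, 1 h pre-dose and 2, 6, 24 and 48 h after ip or oral gavage dosing. Values are peak effect minus vehicle; n = 6–8; blinded.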

Rattus norvegicus [2] = experiment: Analgesic activity in naive Sprague-Dawley rat assessed as tail flick latency at 0.1 to 10 mg/kg administered through oral gavage up to 48 hrs by tail-flick assay; assay type: functional, organism-based
Method in brief: (§2)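 Naïve male Sprague–Dawley rats were dosed ip (DMSO/Cremophor EL/saline) or by gavage (DMSO in 20% condensed milk). Radiant heat was aimed 3 cm from the tail tip and latency timed by photocell. Baseline was set to ~5–7 s with a 25 s cutoff. Testing ran 1 h pre-dose and up to 48 h after. Peak effect was taken minus vehicle; n = 6–8; blinded.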

[3] = Toxicity in naive Sprague-Dawley rat assessed as immobility at 0.01 mg/kg, ip by after 2 to 48 hrs by catalepsy ring test; assay type: organism-based; settings: in vivo
Method in brief: (§3)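 In the ring immobility test, forepaws were placed on a 12 cm horizontal ring with hindpaws just touching the bench. Time to move off was recorded, 100 s cutoff. Testing was pre-dose and 2, 6, 24 and 48 h after ip or oral gavage dosing. Values are peak effect minus vehicle; n = 6–8; blinded.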

Rattus norvegicus [4] = experiment: Analgesic activity in naive Sprague-Dawley rat assessed as increase in tail flick latency at 0.3 mg/kg, ip up to 48 hrs by tail-flick assay; assay type: functional, organism-based; method in brief: as §2
[5] = Toxicity in naive Sprague-Dawley rat assessed as hypothermia at 0.01 mg/kg, ip after 2 to 48 hrs by core temperature test; assay type: organism-based; settings: in vivo
Method in brief: (§4)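 Naïve rats were acclimated to a restrainer (two 5-min sessions 20 min apart). Core temperature was taken before and 2, 6, 24 and 48 h after ip (DMSO/Cremophor EL/saline) or oral gavage (DMSO in 20% condensed milk) dosing. Dose-response points are mean peak effect minus vehicle; n = 6–8 rats; blinded.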

Rattus norvegicus [6] = experiment: Analgesic activity in naive Sprague-Dawley rat assessed as tail flick latency at 0.01 mg/kg, ip up to 48 hrs by tail-flick assay; assay type: functional, organism-based; method in brief: as §2
[7] = Metabolic stability in Sprague-Dawley rat plasma assessed as compound remaining at 10 uM measured at 1 hr by LC/MS analysis; assay type: ADME, cell-free
Method in brief: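 Compound (10 μM final, from 1 mM ethanol stock) was incubated in male Sprague–Dawley rat plasma at 37 °C. Aliquots taken at 0, 30 and 60 min were extracted with 3 volumes methanol and centrifuged. Supernatants were analysed by LC/MS.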

Cannabinoid receptor 1 [8] = target: T1, Cannabinoid receptor 1 (Homo sapiens, UniProt P21554); experiment: Agonist activity at human CB1R expressed in CHO cells by Ca2+ flux assay; assay type: functional, cell-based
T1 sequence (P21554 whole entry): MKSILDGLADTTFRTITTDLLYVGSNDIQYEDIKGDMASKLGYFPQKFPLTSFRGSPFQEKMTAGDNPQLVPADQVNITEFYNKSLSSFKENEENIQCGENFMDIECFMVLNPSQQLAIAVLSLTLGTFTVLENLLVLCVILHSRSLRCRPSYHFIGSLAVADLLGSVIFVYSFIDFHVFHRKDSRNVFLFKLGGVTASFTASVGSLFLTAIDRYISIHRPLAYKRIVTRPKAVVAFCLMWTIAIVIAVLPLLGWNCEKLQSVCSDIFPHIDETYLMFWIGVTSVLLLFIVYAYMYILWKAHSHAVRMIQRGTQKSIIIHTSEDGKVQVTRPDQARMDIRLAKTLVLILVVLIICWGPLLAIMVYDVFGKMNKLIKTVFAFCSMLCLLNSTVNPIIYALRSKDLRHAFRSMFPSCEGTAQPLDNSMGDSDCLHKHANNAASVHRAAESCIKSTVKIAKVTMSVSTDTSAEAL
Method in brief: (§5)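 CHO cells stably co-expressing human CB1 or CB2 with Gαq16 were seeded at 40000/well and grown 24 h at 37 °C. They were loaded 1 h at 37 °C with Fluo-4 AM (2 μM final) in HBSS/20 mM HEPES/1% BSA/probenecid. Agonist was added after ~17 s baseline, and fluorescence (ex 488/em 525) was read each 1 s for 60 s. Runs were done 3–6 times; mean ± SEM.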

[9] = Metabolic stability in Sprague-Dawley rat liver S9 fraction assessed as compound remaining at 10 uM measured at 1 hr by LC/MS analysis; assay type: ADME, subcellular; settings: s9, 1 h
Method in brief: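 Compound (10 μM final, from 1 mM ethanol stock) was incubated at 37 °C in male Sprague–Dawley rat liver S9 (1 mg protein/mL). The mix held an NADPH-regenerating system (1 mM NADP, 5 mM glucose 6-phosphate, 1 U/mL G6PDH) in 50 mM KPO4 pH 7.4 with 3 mM MgCl2, preincubated 5 min. Samples at 0–120 min were methanol-extracted and analysed by LC/MS.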

Cannabinoid receptor 1 [10] = target: T1, Cannabinoid receptor 1; experiment: Displacement of [3H]-CP55940 from human CB1 receptor
Method in brief: (§6)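 Radioligand displacement used [3H]-CP55940 as tracer in heterologous competition binding. Unlabeled reference ligands defined nonspecific binding. Ki was calculated by Cheng–Prusoff.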

[11] = Toxicity in naive Sprague-Dawley rat assessed as immobility at 0.1 to 10 mg/kg administered through oral gavage after 2 to 48 hrs by catalepsy ring test; assay type: organism-based; settings: in vivo; method in brief: as §3
Rattus norvegicus [12] = experiment: Antiallodynic activity in SNE-induced mechanical allodynia naive Sprague-Dawley rat model assessed as reversible […] in hindpaw ipsilateral withdrawal threshold at 0.3 mg/kg, ip preincubated for 3 hrs followed by SNE addition; assay type: functional, organism-based
Method in brief: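 Male Sprague–Dawley rats received unilateral sciatic nerve entrapment. Testing began 8 days post-surgery at 3-day intervals, dosed ip in DMSO/Cremophor EL/saline. Hindpaw withdrawal threshold (g) was read with a digital von Frey meter, 4 readings per paw at 30 s spacing, averaged. Reads were taken 1 h before and 3, 6, 24 and 48 h after dosing; n = 8; blinded; one-way RM ANOVA.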

Cannabinoid receptor 2 [13] = target: T2, Cannabinoid receptor 2 (Homo sapiens, UniProt P34972); experiment: Agonist activity at human CB2R expressed in CHO cells by Ca2+ flux assay; assay type: functional, cell-based; method in brief: as §5
T2 sequence (P34972 whole entry): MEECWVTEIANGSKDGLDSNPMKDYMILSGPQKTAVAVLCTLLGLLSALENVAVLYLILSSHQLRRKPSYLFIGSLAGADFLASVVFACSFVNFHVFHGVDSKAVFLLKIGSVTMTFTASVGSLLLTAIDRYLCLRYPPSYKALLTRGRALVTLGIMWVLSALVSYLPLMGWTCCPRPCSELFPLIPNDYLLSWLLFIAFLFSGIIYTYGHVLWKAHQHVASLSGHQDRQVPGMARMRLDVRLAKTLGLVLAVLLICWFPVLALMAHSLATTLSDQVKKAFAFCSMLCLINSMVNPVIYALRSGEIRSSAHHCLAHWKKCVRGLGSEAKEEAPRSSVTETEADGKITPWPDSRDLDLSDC

[14] = Toxicity in naive Sprague-Dawley rat assessed as motor incoordination at 0.1 to 10 mg/kg administered through oral gavage after 2 to 48 hrs by rotarod test; assay type: organism-based; settings: in vivo; method in brief: as §1
[15] = Toxicity in naive Sprague-Dawley rat assessed as hypothermia at 0.1 to 10 mg/kg administered through oral gavage after 2 to 48 hrs by core temperature test; assay type: organism-based; settings: in vivo; method in brief: as §4
Cannabinoid receptor 2 [16] = target: T2, Cannabinoid receptor 2; experiment: Displacement of [3H]-CP55940 from human CB2 receptor; method in brief: as §6

Structure (SMILES): CCCCCCC(C)(C)c1cc(O)c2c(c1)OC(C)(C)[C@@H]1CC=C(CO)C[C@@H]21
- Activity [1]: Toxic
- Activity (Rattus norvegicus [2]): Active
- Activity [3]: Toxic
- Activity (Rattus norvegicus [4]): Active
- Activity [5]: Toxic
- Activity (Rattus norvegicus [6]): Active

Structure (SMILES): CCCCCn1cc(C(=O)c2cccc3ccccc23)c2cccc(F)c21
- Stability [7]: 97%
- EC50 (Cannabinoid receptor 1 [8]): 0.104 µM
- Emax (Cannabinoid receptor 1 [8]): 79%
- Stability [9]: 50%

Structure (SMILES): C1=C(CCN2CCOCC2)c2ccccc2/C1=C/c1ccco1
- Ki (Cannabinoid receptor 1 [10]): > 10 µM

Structure (SMILES): CCCCCn1cc(C(=O)c2cccc3ccccc23)c2cc(F)ccc21
- Stability [7]: 99%
- Stability [9]: 13%

Structure (SMILES): COc1ccc(/C=C2\C=C(CCN3CCOCC3)c3ccccc32)c2ccccc12
- Activity [11]: Non-Toxic
- Activity (Rattus norvegicus [2]): Active
- Stability [7]: 100%
- Activity (Rattus norvegicus [12]): Active
- Activity (Rattus norvegicus [4]): Active
- EC50 (Cannabinoid receptor 2 [13]): 0.194 µM
- Emax (Cannabinoid receptor 2 [13]): 52%
- Activity [14]: Non-Toxic
- Activity [15]: Non-Toxic
- Ki (Cannabinoid receptor 2 [16]): 0.00407 µM
- EC50 (Cannabinoid receptor 1 [8]): 0.196 µM
- Emax (Cannabinoid receptor 1 [8]): 114%
- Stability [9]: 43%

Structure (SMILES): CCCCCCC1=C/C(=C\c2cccc3ccccc23)c2ccccc21
- Ki (Cannabinoid receptor 1 [10]): 0.436 µM

Structure (SMILES): CCCCCn1cc(C(=O)c2cccc3ccccc23)c2c(F)cccc21
- Stability [7]: 69%
- Stability [9]: 5%

Structure (SMILES): CCCCCCC1=C/C(=C\c2ccccc2)c2ccccc21
- Ki (Cannabinoid receptor 1 [10]): 4.41 µM

Structure (SMILES): COc1ccc(C(=O)c2c(C)n(CC[N+]3(C)CCOCC3)c3ccccc23)cc1
- Ki (Cannabinoid receptor 1 [10]): > 10 µM
